Measurements taken from the array DNA melting data of Ke et al. (doi:10.1101/2024.01.08.574731).

Assays:
[1] = folding enthalpy; higher = less favourable; fluorescence melt of hairpins on a sequencing array, two-state fit; details: sodium 0.088 M
Outline: (§1)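 Bootstrapped two-state fits yielded melting temperature and folding enthalpy for library hairpins. Cy3 fluorescence, with annealed Cy3 and quencher oligos, was imaged on a sequenced MiSeq flow cell in 50 mM Na-HEPES pH 8.0, 25 mM NaCl in 2.5 °C steps up to 60 °C, and normalised to pre-quench Cy3 and to control constructs. Four replicates were combined by inverse variance, and fitted temperatures were raised by 9.35 °C to match UV melts.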

[2] = melting temperature; fluorescence melt of hairpins on a sequencing array, two-state fit, raised by 9.35 °C to match UV melts; details: sodium 0.088 M
Outline: as §1

| Sequence | folding enthalpy [1] [kcal/mol] | Tm [2] [°C] |
| --- | --- | --- |
| GATCAGGCTTCTGATC ((((((....)))))) | -37.1 | 50.3 |
| GATCAGGGACCTGATC ((((((....)))))) | -50.5 | 54.3 |
| GATCAGGGTACTGATC ((((((....)))))) | -41 | 55.5 |
| GATCAGGGTTCTGATC ((((((....)))))) | -42.1 | 50.8 |
| GATCAGGTCTCTGATC ((((((....)))))) | -50.3 | 53.4 |
| GATCAGGTGCCTGATC ((((((....)))))) | -37 | 51.6 |
| GATCAGGTGTCTGATC ((((((....)))))) | -40.2 | 50.9 |
| GATCAGTAACCTGATC ((((((....)))))) | -27.6 | 47.4 |
| GATCAGTAATCTGATC ((((((....)))))) | -36 | 48.6 |
| GATCAGTAGACTGATC ((((((....)))))) | -40.7 | 51.5 |
| GATCAGTCACTGATC ((((((...)))))) | -39.9 | 50.1 |
| GATCAGTCTTCTGATC ((((((....)))))) | -37.8 | 51.2 |
| GATCAGTGAACTGATC ((((((....)))))) | -36.2 | 52.6 |
| GATCAGTGATCTGATC ((((((....)))))) | -36.1 | 50.2 |
| GATCAGTGCCCTGATC ((((((....)))))) | -29.9 | 49.9 |
| GATCAGTTACCTGATC ((((((....)))))) | -37 | 50.9 |
| GATCAGTTCACTGATC ((((((....)))))) | -44.8 | 58.1 |
| GATCAGTTCCTGATC ((((((...)))))) | -42.9 | 50.9 |
| GATCAGTTGCCTGATC ((((((....)))))) | -41.1 | 51.4 |
| GATCAGTTGGCTGATC ((((((....)))))) | -43 | 54.3 |
| GATCAGTTGTCTGATC ((((((....)))))) | -39.2 | 50.5 |
| GATCATAAATATGATC ((((((....)))))) | -41.4 | 45.2 |
| GATCATAACAATGATC ((((((....)))))) | -32.1 | 47 |
| GATCATAATCATGATC ((((((....)))))) | -32.1 | 46.2 |

| Sequence | folding enthalpy [1] [kcal/mol] | Tm [2] [°C] |
| --- | --- | --- |
| GATCATAGAAATGATC ((((((....)))))) | -29.4 | 41.7 |
| GATCATAGAATGATC ((((((...)))))) | -36 | 48 |
| GATCATAGATATGATC ((((((....)))))) | -33.6 | 47.3 |
| GATCATAGCAATGATC ((((((....)))))) | -40.3 | 47.4 |
| GATCATAGCCATGATC ((((((....)))))) | -44.5 | 47.5 |
| GATCATAGTAATGATC ((((((....)))))) | -37.2 | 47.3 |
| GATCATAGTCATGATC ((((((....)))))) | -32.9 | 47.2 |
| GATCATATACATGATC ((((((....)))))) | -32.9 | 48.1 |
| GATCATATTAATGATC ((((((....)))))) | -34.1 | 47.9 |
| GATCATATTCATGATC ((((((....)))))) | -37.3 | 47.8 |
| GATCATCACCATGATC ((((((....)))))) | -36.1 | 46.8 |
| GATCATCATCATGATC ((((((....)))))) | -34.8 | 45 |
| GATCATCCCCATGATC ((((((....)))))) | -34.9 | 46.2 |
| GATCATCCTATGATC ((((((...)))))) | -33.1 | 48.3 |
| GATCATCGACATGATC ((((((....)))))) | -30.4 | 44.8 |
| GATCATCGGTATGATC ((((((....)))))) | -34.2 | 46.5 |
| GATCATCGTCATGATC ((((((....)))))) | -32.4 | 45.4 |
| GATCATCTAAATGATC ((((((....)))))) | -35.9 | 47.4 |
| GATCATCTGGATGATC ((((((....)))))) | -44.9 | 53 |
| GATCATCTTAATGATC ((((((....)))))) | -36.5 | 49 |
| GATCATCTTATGATC ((((((...)))))) | -34.7 | 49.8 |
| GATCATCTTTATGATC ((((((....)))))) | -32.3 | 47.9 |
| GATCATGACTATGATC ((((((....)))))) | -48.6 | 54.2 |
| GATCATGAGCATGATC ((((((....)))))) | -36.8 | 48 |

| Sequence | folding enthalpy [1] [kcal/mol] | Tm [2] [°C] |
| --- | --- | --- |
| GATCATGATAATGATC ((((((....)))))) | -48.7 | 55.4 |
| GATCATGCCAATGATC ((((((....)))))) | -45.4 | 58.5 |
| GATCATGCGATGATC ((((((...)))))) | -31.9 | 46.9 |
| GATCATGCTTATGATC ((((((....)))))) | -35.9 | 48 |
| GATCATGGAAACGTGATC (((((.(....).))))) | -31.7 | 46.5 |
| GATCATGGAAATGATC ((((((....)))))) | -36 | 52.4 |
| GATCATGGCGATGATC ((((((....)))))) | -49.1 | 51.5 |
| GATCATGGGCATGATC ((((((....)))))) | -38 | 49.6 |
| GATCATGTACATGATC ((((((....)))))) | -40.7 | 56.5 |
| GATCATGTGGATGATC ((((((....)))))) | -35.2 | 47.3 |
| GATCATGTTGATGATC ((((((....)))))) | -41.2 | 48.4 |
| GATCATTCTATGATC ((((((...)))))) | -33.7 | 50.7 |
| GATCATTGAAATGATC ((((((....)))))) | -36.8 | 46 |
| GATCATTGAGATGATC ((((((....)))))) | -39.4 | 49.8 |
| GATCATTGCATGATC ((((((...)))))) | -34 | 50.4 |
| GATCATTGGAATGATC ((((((....)))))) | -36.1 | 46.5 |
| GATCATTGTCATGATC ((((((....)))))) | -31.7 | 46.2 |
| GATCATTTATATGATC ((((((....)))))) | -35.6 | 48.4 |
| GATCATTTCATGATC ((((((...)))))) | -40.6 | 51.8 |
| GATCATTTCCATGATC ((((((....)))))) | -40.5 | 46.1 |
| GATCATTTGATGATC ((((((...)))))) | -38.2 | 46.6 |
| GATCCAAAACTGGATC ((((((....)))))) | -31.6 | 45.6 |
| GATCCAAAAGTGGATC ((((((....)))))) | -27.5 | 43.9 |
| GATCCAAAATTGGATC ((((((....)))))) | -35.8 | 48.1 |

| Sequence | folding enthalpy [1] [kcal/mol] | Tm [2] [°C] |
| --- | --- | --- |
| GATCCAAAGATGGATC ((((((....)))))) | -26.4 | 44.5 |
| GATCCAAATTGGATC ((((((...)))))) | -31.8 | 48.3 |
| GATCCAACAATGGATC ((((((....)))))) | -32.7 | 47.1 |
| GATCCAACGCTGGATC ((((((....)))))) | -38.3 | 49.1 |
| GATCCAACGTGGATC ((((((...)))))) | -31.9 | 49.2 |
| GATCCAAGAATGGATC ((((((....)))))) | -30.2 | 46.7 |
| GATCCAAGACTGGATC ((((((....)))))) | -28.2 | 47.4 |
| GATCCAAGCGTGGATC ((((((....)))))) | -35.7 | 50.6 |
| GATCCAAGGCTGGATC ((((((....)))))) | -35.5 | 48.9 |
| GATCCAAGTCTGGATC ((((((....)))))) | -41.8 | 49 |
| GATCCAATCCTGGATC ((((((....)))))) | -37.7 | 49.2 |
| GATCCAATCTTGGATC ((((((....)))))) | -33 | 54.3 |
| GATCCAATGATGGATC ((((((....)))))) | -29.3 | 47.6 |
| GATCCAATGTGGATC ((((((...)))))) | -32.5 | 50.8 |
| GATCCAATTCTGGATC ((((((....)))))) | -39.7 | 49.5 |
| GATCCAATTTGGATC ((((((...)))))) | -39.8 | 51.1 |
| GATCCAATTTTGGATC ((((((....)))))) | -40.2 | 54 |
| GATCCACACGTGGATC ((((((....)))))) | -35.1 | 59 |
| GATCCACACTTGGATC ((((((....)))))) | -41.1 | 52.1 |
| GATCCACATTGGATC ((((((...)))))) | -25.2 | 52.2 |
| GATCCACCAGTGGATC ((((((....)))))) | -50.8 | 56.1 |
| GATCCACCTTGGATC ((((((...)))))) | -31.7 | 51.2 |
| GATCCACGATGGATC ((((((...)))))) | -27 | 48.6 |
| GATCCACGATTGGATC ((((((....)))))) | -37 | 48 |
